# This is a sample that favours compounds with a hit; in the whole collection about 3.1% have one here.
# MEKK2 mut-MEK5 – signal of MEK5 binding to mutant human MEKK2 PB1 domain; bead flow cytometry, Alexa488-MEK5 binding to MEKK2 mutant; percent response, % at 10 µM; hit rate 0.35% among 290,000; in the data active means percent response above about 24%, passing the limit was not always enough
# Apaf1 inhib – human Apaf-1 inhibition; O14727; inhibition, % at 20 µM; hit rate 0.71% among 330,000; reconstituted apoptosome caspase-3 activity, DEVD-Rh110 fluorescence; AID 489030; active means inhibition of at least 40% at 20 µM
#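 Material: biochemical Apaf-1 apoptosome reconstitution. Medium: Hepes buffer, pH 7.5. Also added: cytochrome c activation, bis-DEVD rhodamine 110 substrate. Timing: 30 min compound preincubation, 50 min activation, room temperature. Measured by: rhodamine 110 fluorescence at Ex 480/Em 540 nm.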
# MEKK2 WT-MEK5 – raises or lowers MEK5 binding to wildtype human MEKK2 PB1 domain; Q9Y2U5; bead flow cytometry, Alexa488-MEK5 binding to MEKK2 WT; actives lie on both sides; binding response (% of control), % at 10 µM; hit rate 1.1% among 290,000; AID 1531; in the data active means binding response below about 67% or above about 130%
# UBC13 inh – blocks human UBC13 polyubiquitin chain formation; TR-FRET; P61088; hit rate 0.47% among 330,000; AID 485273; inhibition, % at 20 µM; in the data active means inhibition above about 45%, passing the limit was not always enough
# PREPL inh – inhibits the human prolyl oligopeptidase-like enzyme; recombinant PREPL, fluorescence polarization activity-based probe; hit rate 0.68% among 320,000; inhibition, % at 5.96 µM; in the data active means inhibition above about 43%
# MEKK3 PB1 HTS – modulators (inhibitors or enhancers) of MEK5 binding to human MEKK3 PB1 domain; Q99759; bead-based flow cytometry, Alexa488-MEK5 binding to MEKK3; actives lie on both sides; 0 = blocked by unlabeled MEK5, 100 = vehicle; binding response (% of control), % at 10 µM; hit rate 1.4% among 290,000; AID 1529;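 active means binding response more than 3 SD above or below the average of its plate-row segment, actives on both sides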;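 further: Alexa488 bead fluorescence after subtracting the streptavidin-only scavenger bead signal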
# Target sequence (Q99759 whole entry, looked up, the tested form may be a part): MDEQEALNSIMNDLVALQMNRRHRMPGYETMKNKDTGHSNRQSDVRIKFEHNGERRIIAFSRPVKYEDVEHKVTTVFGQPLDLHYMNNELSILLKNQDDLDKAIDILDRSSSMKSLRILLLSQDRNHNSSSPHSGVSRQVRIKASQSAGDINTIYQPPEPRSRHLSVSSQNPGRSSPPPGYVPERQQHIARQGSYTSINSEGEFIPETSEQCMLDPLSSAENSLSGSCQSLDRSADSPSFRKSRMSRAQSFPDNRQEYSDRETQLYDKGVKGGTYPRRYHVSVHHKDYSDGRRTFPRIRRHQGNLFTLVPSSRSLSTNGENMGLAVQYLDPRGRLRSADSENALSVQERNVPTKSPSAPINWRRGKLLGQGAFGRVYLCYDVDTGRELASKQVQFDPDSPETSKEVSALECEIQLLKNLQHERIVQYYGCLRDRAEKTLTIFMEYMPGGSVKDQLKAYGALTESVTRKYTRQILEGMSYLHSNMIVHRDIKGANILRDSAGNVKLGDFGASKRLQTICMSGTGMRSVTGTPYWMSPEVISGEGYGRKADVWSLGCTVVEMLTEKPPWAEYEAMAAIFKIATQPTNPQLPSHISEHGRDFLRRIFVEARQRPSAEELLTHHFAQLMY
# MEKK2wt confirm – raises or lowers MEK5 binding to wildtype human MEKK2, retest. shares compounds with MEKK3 PB1 HTS. bead flow cytometry, Alexa488-MEK5 binding to MEKK2 WT; actives lie on both sides. binding response (% of control), % at 10 µM. hit rate 2.4% among 5,900; in the data active means binding response below about 16% or above about 210%; inactive means in between
# MEKK2mut confirm – signal of MEK5 binding to mutant human MEKK2, retest | AID 1893 | bead flow cytometry, Alexa488-MEK5 binding to MEKK2 mutant | hit rate 2% among 5,900 | percent response, % at 10 µM | shares compounds with MEKK3 PB1 HTS; in the data active means percent response mostly above about 71%, no sharp cut-off; inactive means mostly below about 38%;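 further: higher means compound restores mutant binding toward wildtype level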
# MEKK3-MEK5 inh – confirmation of inhibitors of MEK5 binding to human MEKK3. shares compounds with MEKK3 PB1 HTS. bead flow cytometry, Alexa488-MEK5 binding to MEKK3; stronger effect = lower value. binding response (% of control), % at 10 µM. hit rate 1.8% among 5,900. AID 1894;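 active means binding response below 72% of control, or above a set upper limit, though filed actives all read lower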
# A number is an active result; 0 = inactive; - = not tested or not shown; ! = not active in a repeat; [ ] = remark or other dose.
SMILES,MEKK2 mut-MEK5,Apaf1 inhib,MEKK2 WT-MEK5,UBC13 inh,PREPL inh,MEKK3 PB1 HTS,MEKK2wt confirm,MEKK2mut confirm,MEKK3-MEK5 inh
CC(=O)N1CC(C)Sc2ccc(S(=O)(=O)NCCc3ccccc3)cc21 (centres undefined),0,0,0,0,0,0,-,-,-
CCN(c1ccccc1)S(=O)(=O)c1cccc(C(=O)NCc2ccccn2)c1,-,0,-,0,0,-,-,-,-
CC(C)Cn1c(CN2CCN(C(=O)c3ccco3)CC2)nc2c1c(=O)n(C)c(=O)n2C,0,0,0,0,0,141,0,0,0
CCn1c(CCNC(=O)c2cccs2)nnc1SCC(=O)NC1CCCCC1,0,0,0.0[inhibitor],0,0,1.0[inhibitor],0,0,0
Cc1ccccc1Nc1nnc(SCC(=O)Nc2ccccc2[N+](=O)[O-])s1,0,0,0,0,0,133,0,0,0
Cc1ccc(S(=O)(=O)N2CCN(C(=O)COC(=O)c3cc([N+](=O)[O-])ccc3NCCO)CC2)c(C)c1,-,0,-,0,0,-,-,-,-
N=C(N)SCc1cn(-c2ccccc2)nc1-c1ccc(Br)cc1,107,-,256,-,-,0,265,105,0
N#Cc1cc(S(=O)(=O)c2ccccc2)c(N)[nH]c1=O,0,0,0,0,0,0,-,-,-
Cc1ccc(-c2n[nH]c(=S)n2/N=C/c2ccc(C)o2)cc1,0,0,0,0,0,151,0,0,0
CCOC(=O)N1CCC(NC(=O)CCCN2C(=O)CSc3ncccc32)CC1,-,0,-,0,0,-,-,-,-
Cc1ccc(C(=O)CNc2ccc(Cl)cc2)cc1,0,0,1.0[inhibitor],0,0,1.0[inhibitor],0,0,0
Cc1cc(C)cc(NC(=O)C2CCCN2C(=O)NC2CCCCC2)c1 (centres undefined),0,0,0,0,0,0,-,-,-
CSCC[C@H](NC(=O)[C@H]1CC[C@H](CNC(=O)[C@@H](N)Cc2ccccc2)CC1)C(=O)O,0,0,0,0,0,0,-,-,-
COc1cc(SC)ccc1C(=O)N1CCCCCC1,0,0,0,0,0,125,0,0,0
CCOc1ccc(NC(=O)c2c3c(nc4ccccc24)CCC3)cc1,0,0,0,0,0,0,-,-,-
CC(C)(C)C(=O)Nc1ccc(C(=O)CN2C(=O)NC3(CCOc4ccccc43)C2=O)cc1 (centres undefined),-,0,-,0,0,-,-,-,-
COc1ccccc1N1CCN(c2nccc(C)n2)CC1,0,0,0,0,0,0,-,-,-
CCN(CC(=O)Nc1ccccc1C(F)(F)F)C(=O)CN1C(=O)NC2(CCCC2)C1=O,-,0,-,0,0,-,-,-,-
On1c2c(c3c4nonc4ccc31)CCCC2,0,0,0,0,0,0,-,-,-
O=C(O)CCn1c(SCc2ccccc2)nc2ccccc21,0,0,0.0[inhibitor],0,0,0.0[inhibitor],0,0,0
COc1ccc(S(=O)(=O)NCC2CCCN(Cc3cccnc3)C2)cc1 (centres undefined),0,0,56[inhibitor],0,0,0,0,0,0
CC(C)CC(=O)NC(=S)Nc1nc(-c2ccc(Cl)cc2)cs1,0,0,0,0,0,155,0,0,0
COC(=O)c1cc(C(=O)OCC(=O)NCc2cccs2)cc([N+](=O)[O-])c1,-,0,-,0,0,-,-,-,-
COc1ccc(-c2cc(=O)[nH][nH]2)cc1,0,0,0,0,0,0,-,-,-
CCC(C)C(=O)Nc1nnc(CCc2ccccc2)s1 (centres undefined),0,0,0,0,0,0,-,-,-
SMILES,MEKK2 mut-MEK5,Apaf1 inhib,MEKK2 WT-MEK5,UBC13 inh,PREPL inh,MEKK3 PB1 HTS,MEKK2wt confirm,MEKK2mut confirm,MEKK3-MEK5 inh
COc1ccc(C(=O)Oc2cc(C)c(CN3CCOCC3)cc2C)cc1OC,0,0,0,0,0,0,-,-,-
N#Cc1cccc(NC(=O)Cn2c3[n+](c4ccc(C(F)(F)F)cc42)CCCCC3)c1,0,0,0,0,0,69[inhibitor],0,0,0
COc1ccc(N2CCN(CCNC(=O)Nc3ccc(C)c(Cl)c3)CC2)cc1,0,0,0,0,0,0,-,-,-
Cc1ccc(N=C(N(C)C)P(=O)(N(C)C)N(C)C)c(C)c1,0,0,0,0,0,72[inhibitor],0,0,0
CCCn1c(=O)c(C(=O)OCC)c(O)c2cc(Br)ccc21,0,0,0,0,0,0,-,-,-
CSCC(=O)N1CCc2ccc(NC(=O)c3ccccc3Cl)cc2C1,0,0,0,0,0,0,-,-,-
Cc1ccc(S(=O)(=O)N2CCOCC2)cc1NC(=O)CSc1nnc(NC2CC2)s1,-,0,-,0,0,-,-,-,-
CC(=O)c1ccc(OCCCC(=O)Nc2cccc(S(=O)(=O)N3CCCCC3)c2)cc1,-,0,-,0,0,-,-,-,-
CC(C)n1nnnc1SCC(=O)N(C)C1CCS(=O)(=O)C1 (centres undefined),-,0,-,0,0,-,-,-,-
CC(=O)c1ccc(-c2ccccc2OC(F)(F)F)o1,0,0,0,0,0,49[inhibitor],0,0,0
CCOc1ccc(CCNC(=O)CS(=O)Cc2nc(-c3ccc(OC)cc3)oc2C)cc1OCC (centres undefined),0,0,0,0,0,0,-,-,-
CCOC(=O)c1ccc(NC(=O)C(=O)NCc2ccncc2)cc1,0,0,24[inhibitor],0,0,19[inhibitor],0,0,0
CCC(=O)N1CCc2cc(S(=O)(=O)CCC(=O)N3CCN(c4ccc(F)cc4)CC3)ccc21,0,0,0,0,0,0,-,-,-
O=C(COc1coc(CN2CCN(c3ccccc3)CC2)cc1=O)NC1CCCCC1,-,0,-,0,0,-,-,-,-
O=C(CSc1nnc(-c2ccccc2)n1C1CCCCC1)N1CCCC1,0,0,0,0,0,74[inhibitor],0,0,0
COC(=O)c1c(C)oc(C)c1S(=O)(=O)Nc1ccccc1,0,0,0,0,0,132,0,0,0
OCCCCNCc1ccc(OCc2ccccc2Cl)cc1,27.0,0,163.0,0,0,0,0,0,0
Cn1cc(CNCc2cn(C)nc2-c2ccc(C3CCCCC3)cc2)cn1,74,0,205,0,0,0,0,0,0
COc1ccccc1N(CN1C(=O)c2ccccc2C1=O)C(=O)c1cccc(C)c1,0,0,0,0,0,141,-3.0[inhibitor],0,0
Cc1c(/C=N\NC(=O)C2COc3ccccc3O2)c2ccccc2n1C (centres undefined),0,-,26[inhibitor],-,0,0,0,0,0
Cc1nn(C)cc1CN(C)Cc1ccc(OCC(O)CN2CCCCC2)cc1 (centres undefined),0,0,0,0,0,0,-,-,-
CC(=O)OC1OCCOC1NC(=S)NCc1ccco1 (centres undefined),0,0,-,0,0,1.0[inhibitor],0,0,0
CC(C)CN(C(=O)CN1C(=O)NC(c2ccccc2)(c2ccccc2)C1=O)C1CCS(=O)(=O)C1 (centres undefined),-,0,-,0,0,-,-,-,-

# High-throughput results from PubChem BioAssay.
